Test results taken from ChEMBL document CHEMBL4811251 (Eur J Med Chem, 2021).

Legend:
[1] = Oral bioavailability in BALB/c mouse at 10 mg/kg measured upto 24 hrs by LC/MS/MS analysis; type: ADME, organism-based; details: in vivo
MV4-11 [2] = assay: Induction of cell cylce arrest in human MV4-11 cells assessed as accumulation of cells at G1 phase at 3 uM after 72 hrs by RNase A/propidium iodide staining based flow cytometry (reference value: 64.41%); type: functional
How it was run: (§1)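 MV4-11 cells were seeded at 8 × 10⁴, held overnight at 37 °C with 5% CO2, then treated 72 h at 3 or 10 µM against a DMSO diluent control. Pellets were fixed in 70% ethanol on ice for 15 min, then stained 1 h at room temperature with PI, 0.1 mg/mL RNase A and 0.05% Triton X-100. Sub-G1, G1, S and G2/M fractions were read by flow cytometry.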

[3] = biological target: T1, Receptor-type tyrosine-protein kinase FLT3 (Homo sapiens, UniProt P36888); assay: Inhibition of human FLT3 using EAIYAAPFAKKK as substrate incubated for 40 mins in presence of [gamma-33ATP] by scintillation counting based radiometry assay
T1 sequence (P36888 whole entry): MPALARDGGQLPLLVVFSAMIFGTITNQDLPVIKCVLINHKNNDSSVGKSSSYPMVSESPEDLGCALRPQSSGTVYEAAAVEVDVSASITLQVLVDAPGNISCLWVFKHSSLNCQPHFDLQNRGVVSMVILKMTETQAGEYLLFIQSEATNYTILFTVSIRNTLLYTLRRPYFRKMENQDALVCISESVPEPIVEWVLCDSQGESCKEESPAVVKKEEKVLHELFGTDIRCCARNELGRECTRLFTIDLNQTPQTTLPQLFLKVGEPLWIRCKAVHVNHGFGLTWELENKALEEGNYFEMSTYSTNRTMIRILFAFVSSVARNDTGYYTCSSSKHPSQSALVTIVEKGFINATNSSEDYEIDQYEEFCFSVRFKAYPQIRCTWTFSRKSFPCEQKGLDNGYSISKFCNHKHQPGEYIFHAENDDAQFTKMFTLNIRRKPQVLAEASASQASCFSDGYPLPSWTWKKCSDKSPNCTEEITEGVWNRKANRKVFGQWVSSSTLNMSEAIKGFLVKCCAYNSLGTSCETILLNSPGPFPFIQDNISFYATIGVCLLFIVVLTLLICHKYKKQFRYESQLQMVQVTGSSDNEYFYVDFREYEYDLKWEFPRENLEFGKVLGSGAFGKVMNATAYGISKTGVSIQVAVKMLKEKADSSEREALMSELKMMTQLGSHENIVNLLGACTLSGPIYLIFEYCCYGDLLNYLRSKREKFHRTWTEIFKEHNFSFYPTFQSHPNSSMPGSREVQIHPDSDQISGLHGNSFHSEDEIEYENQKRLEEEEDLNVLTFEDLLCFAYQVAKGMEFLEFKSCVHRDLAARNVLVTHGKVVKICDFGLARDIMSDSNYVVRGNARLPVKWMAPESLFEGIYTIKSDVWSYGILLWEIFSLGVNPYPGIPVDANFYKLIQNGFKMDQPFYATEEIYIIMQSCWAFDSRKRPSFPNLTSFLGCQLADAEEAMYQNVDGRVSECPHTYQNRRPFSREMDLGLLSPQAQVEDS

[4] = AUC in Sprague-Dawley rat at 20 mg/kg, po measured upto 24 hrs by LC/MS/MS analysis; type: ADME, organism-based; set-up: route oral, dose 20 mg/kg, time <=24; details: in vivo
[5] = biological target: Macrophage colony-stimulating factor 1 receptor (Homo sapiens, UniProt P07333); assay: Inhibition of human CSF1R at 1 uM using KKKSPGEYVNIEFG as substrate incubated for 40 mins in presence of [gamma-33ATP] by scintillation counting based radiometry assay relative to control
MV4-11 [6] = assay: Induction of apoptosis in human MV4-11 cells assessed as viable cells at 10 uM after 72 hrs by Annexin V FITC/PI staining based flow cytometry analysis (reference value: 93.63%); type: functional; details: read-out: Activity
[7] = biological target: CDK9/cyclin T1 (Homo sapiens) (UniProt O60563+P50750); assay: Inhibition of CDK9/Cyclin T1 (unknown origin) assessed as residual activity at 1 uM relative to control; type: protein-complex assay
[8] = biological target: Receptor-type tyrosine-protein kinase FLT3 (Homo sapiens) (UniProt P36888); assay: Inhibition of human FLT3 at 1 uM using EAIYAAPFAKKK as substrate incubated for 40 mins in presence of [gamma-33ATP] by scintillation counting based radiometry assay relative to control
U-937 = assay: Antiproliferative activity against human U937 cells assessed as growth inhibition incubated for 72 hrs by MTT assay; type: functional
[9] = Half life in Sprague-Dawley rat at 5 mg/kg, iv measured upto 24 hrs by LC/MS/MS analysis; type: ADME, organism-based; details: in vivo
[10] = biological target: Cyclin-dependent kinase 1/cyclin B1 (Homo sapiens) (UniProt P06493+P14635); assay: Inhibition of CDK1/Cyclin B (unknown origin) assessed as residual activity at 1 uM relative to control; type: protein-complex assay
MOLM-13 = assay: Antiproliferative activity against human MOLM-13 cells assessed as growth inhibition incubated for 72 hrs by MTT assay; type: functional
MV4-11 [11] = assay: Antiproliferative activity against human MV4-11 cells assessed as growth inhibition after 72 hrs by resazurin assay; type: functional
How it was run: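 MV4-11 cells kept at 37 °C with 5% CO2 in ATCC-recommended medium plus 10% FBS. In-house resazurin viability assay after 72 h exposure. GI50 reported as mean ± standard deviation from at least two replicates.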

[12] = AUC in BALB/c mouse at 10 mg/kg, po measured upto 24 hrs by LC/MS/MS analysis; type: ADME, organism-based; set-up: route oral, dose 10 mg/kg, time <=24; details: in vivo
[13] = biological target: Glycogen synthase kinase-3 beta (Homo sapiens) (UniProt P49841); assay: Inhibition of GSK3beta (unknown origin) assessed as residual activity at 1 uM relative to control
[14] = Cmax in BALB/c mouse at 10 mg/kg, po measured upto 24 hrs by LC/MS/MS analysis; type: ADME, organism-based; set-up: route oral, dose 10 mg/kg, time <=24; details: in vivo
CDK8/Cyclin C = CDK8/Cyclin C (Homo sapiens, UniProt P49336); assay: Inhibition of CDK8/Cyclin C (unknown origin) using RBER-CHKtide as substrate in presence of [33P]gammaATP incubated for 60 mins by microplate scintillation counter analysis
[15] = Cmax in BALB/c mouse at 2 mg/kg, iv measured upto 24 hrs by LC/MS/MS analysis; type: ADME, organism-based; set-up: route intravenous, dose 2 mg/kg, time <=24; details: in vivo
MV4-11 [16] = assay: Induction of apoptosis in human MV4-11 cells assessed as viable cells at 3 uM after 72 hrs by Annexin V FITC/PI staining based flow cytometry analysis (reference value: 93.63%); type: functional; details: read-out: Activity
MV4-11 [17] = assay: Induction of cell cylce arrest in human MV4-11 cells assessed as accumulation of cells at sub G1 phase at 3 uM after 72 hrs by RNase A/propidium iodide staining based flow cytometry (reference value: 1.58%); type: functional; how it was run: as §1
[18] = Cmax in Sprague-Dawley rat at 20 mg/kg, po measured upto 24 hrs by LC/MS/MS analysis; type: ADME, organism-based; set-up: route oral, dose 20 mg/kg, time <=24; details: in vivo
[19] = Clearance in Sprague-Dawley rat at 5 mg/kg, iv measured upto 24 hrs by LC/MS/MS analysis; type: ADME, organism-based; details: in vivo

CDK8/Cyclin C, sequence (P49336 whole entry): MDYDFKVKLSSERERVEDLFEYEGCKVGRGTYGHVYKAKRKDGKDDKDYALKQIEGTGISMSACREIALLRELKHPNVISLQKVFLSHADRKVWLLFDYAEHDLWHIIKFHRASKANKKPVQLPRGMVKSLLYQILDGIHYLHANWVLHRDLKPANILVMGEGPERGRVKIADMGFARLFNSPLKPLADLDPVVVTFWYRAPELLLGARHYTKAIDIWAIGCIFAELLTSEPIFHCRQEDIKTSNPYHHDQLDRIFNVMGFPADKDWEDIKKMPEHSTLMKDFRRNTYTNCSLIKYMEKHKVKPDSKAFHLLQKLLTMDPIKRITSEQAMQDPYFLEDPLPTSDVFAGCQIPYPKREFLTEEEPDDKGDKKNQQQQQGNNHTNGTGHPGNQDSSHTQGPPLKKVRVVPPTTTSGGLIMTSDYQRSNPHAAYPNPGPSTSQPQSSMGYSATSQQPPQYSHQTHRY
CDK8/Cyclin C, sequence (P24863 whole entry, further chain): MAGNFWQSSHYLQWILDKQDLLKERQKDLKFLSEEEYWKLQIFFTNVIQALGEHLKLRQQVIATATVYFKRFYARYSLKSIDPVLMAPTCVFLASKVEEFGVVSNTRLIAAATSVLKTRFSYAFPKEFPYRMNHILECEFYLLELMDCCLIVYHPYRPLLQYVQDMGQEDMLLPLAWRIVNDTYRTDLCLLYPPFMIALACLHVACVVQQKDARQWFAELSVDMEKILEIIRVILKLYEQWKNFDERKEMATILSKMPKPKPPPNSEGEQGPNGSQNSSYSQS
Cyclin-dependent kinase 1/cyclin B1 (Homo sapiens), sequence (P06493 whole entry, looked up): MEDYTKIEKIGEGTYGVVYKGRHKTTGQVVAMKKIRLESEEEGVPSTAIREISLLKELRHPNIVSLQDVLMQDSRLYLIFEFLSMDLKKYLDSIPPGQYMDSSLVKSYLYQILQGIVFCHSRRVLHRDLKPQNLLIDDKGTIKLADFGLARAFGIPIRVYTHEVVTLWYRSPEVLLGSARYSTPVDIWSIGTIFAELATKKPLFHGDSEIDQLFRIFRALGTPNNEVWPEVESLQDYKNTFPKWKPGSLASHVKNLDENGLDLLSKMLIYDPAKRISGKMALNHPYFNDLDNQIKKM
Cyclin-dependent kinase 1/cyclin B1 (Homo sapiens), sequence (P14635 whole entry, looked up): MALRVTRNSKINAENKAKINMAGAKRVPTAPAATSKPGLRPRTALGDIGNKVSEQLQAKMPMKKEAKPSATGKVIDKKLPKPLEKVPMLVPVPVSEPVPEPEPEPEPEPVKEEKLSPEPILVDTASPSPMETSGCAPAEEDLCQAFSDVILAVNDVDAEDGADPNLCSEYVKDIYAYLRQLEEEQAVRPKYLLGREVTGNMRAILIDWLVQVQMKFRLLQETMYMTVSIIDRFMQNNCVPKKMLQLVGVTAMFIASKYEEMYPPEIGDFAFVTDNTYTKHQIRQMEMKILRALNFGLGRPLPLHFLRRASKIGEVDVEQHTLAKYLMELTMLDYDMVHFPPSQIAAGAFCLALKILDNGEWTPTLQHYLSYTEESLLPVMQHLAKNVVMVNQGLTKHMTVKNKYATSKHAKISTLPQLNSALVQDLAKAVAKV
Macrophage colony-stimulating factor 1 receptor, sequence (P07333 whole entry): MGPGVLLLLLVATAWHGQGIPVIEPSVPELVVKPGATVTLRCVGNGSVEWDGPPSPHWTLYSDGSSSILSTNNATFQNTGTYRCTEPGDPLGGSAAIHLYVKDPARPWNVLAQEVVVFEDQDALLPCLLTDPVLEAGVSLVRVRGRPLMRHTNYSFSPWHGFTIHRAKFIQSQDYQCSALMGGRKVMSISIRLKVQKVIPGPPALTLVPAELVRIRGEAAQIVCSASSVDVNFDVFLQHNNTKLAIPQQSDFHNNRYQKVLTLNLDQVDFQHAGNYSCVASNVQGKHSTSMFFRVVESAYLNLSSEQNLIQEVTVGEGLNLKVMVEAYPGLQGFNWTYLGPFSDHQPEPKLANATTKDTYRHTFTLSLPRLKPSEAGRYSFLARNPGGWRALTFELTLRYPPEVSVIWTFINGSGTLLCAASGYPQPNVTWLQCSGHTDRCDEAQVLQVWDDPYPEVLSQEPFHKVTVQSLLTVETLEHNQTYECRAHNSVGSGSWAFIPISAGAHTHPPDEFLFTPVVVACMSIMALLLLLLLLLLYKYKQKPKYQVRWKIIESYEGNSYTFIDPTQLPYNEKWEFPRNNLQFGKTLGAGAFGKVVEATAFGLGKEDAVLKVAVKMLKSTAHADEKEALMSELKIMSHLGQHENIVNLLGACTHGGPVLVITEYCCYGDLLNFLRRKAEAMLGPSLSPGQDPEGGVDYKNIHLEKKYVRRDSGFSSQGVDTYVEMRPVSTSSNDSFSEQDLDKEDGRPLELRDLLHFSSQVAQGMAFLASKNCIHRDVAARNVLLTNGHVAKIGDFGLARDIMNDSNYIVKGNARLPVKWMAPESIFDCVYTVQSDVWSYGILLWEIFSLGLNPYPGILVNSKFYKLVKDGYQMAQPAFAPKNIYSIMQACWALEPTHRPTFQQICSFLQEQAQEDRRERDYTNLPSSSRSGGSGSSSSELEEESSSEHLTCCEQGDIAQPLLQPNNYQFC
Glycogen synthase kinase-3 beta (Homo sapiens), sequence (P49841 whole entry, looked up): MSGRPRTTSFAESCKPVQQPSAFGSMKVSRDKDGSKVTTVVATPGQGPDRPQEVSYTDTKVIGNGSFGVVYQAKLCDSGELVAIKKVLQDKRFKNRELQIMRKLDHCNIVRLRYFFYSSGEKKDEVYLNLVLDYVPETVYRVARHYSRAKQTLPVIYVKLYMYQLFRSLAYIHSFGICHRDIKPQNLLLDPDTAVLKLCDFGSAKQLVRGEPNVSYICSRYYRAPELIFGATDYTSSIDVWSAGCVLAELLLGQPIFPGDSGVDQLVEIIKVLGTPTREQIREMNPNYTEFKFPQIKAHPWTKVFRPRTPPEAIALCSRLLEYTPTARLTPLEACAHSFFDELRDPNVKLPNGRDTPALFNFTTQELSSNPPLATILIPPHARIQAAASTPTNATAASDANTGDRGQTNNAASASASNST

Nc1ncc(-c2cc3ccccc3o2)c(N2CCC3(CCNC3=O)CC2)c1Cl showed a bioavailability [1] of 33%, an Activity (MV4-11 [2]) of 75.73% and a Ki [3] of 242 nM. The AUC at 24 h [4] was 25.1 µM·h, the inhibition [5] was greater than 50% and the viability at 10 µM (MV4-11 [6]) was 83.4%. The Activity [7] was 61%, the inhibition [8] was greater than 50% and the GI50 (U-937) was 4880 nM. For the same molecule, the half-life [9] was 1.45 h, the Activity [10] was 61% and the GI50 (MOLM-13) was 5110 nM. For the same molecule, the GI50 (MV4-11 [11]) was 600 nM, the AUC at 24 h [12] was 2.56 µM·h and the Activity [13] was 61%. The Cmax [14] was 2.23 µM, the Ki (CDK8/Cyclin C) was 9 nM and the Cmax [15] was 4.16 µM. The viability at 3 µM (MV4-11 [16]) was 89.5%, the Activity (MV4-11 [17]) was 1.73% and the Cmax [18] was 3.2 µM. The clearance [19] was 23.8 mL/min/kg.
